A selection: hits, their analogues and other compounds. The true share with any hit is near 2.3%.
DNMT1 block: human DNMT1 methyltransferase inhibitors, primary screen, biochemical, molecular beacon, fluorescence, HinP1I cleavage, uHTS; DNA (cytosine-5)-methyltransferase 1 (Homo sapiens), P26358; inhibition (reported as % activation of signal), % at 10 µM; hit rate 0.83% among 360,000; AID 588458, 2011; in the data active = inhibition above about 50%
LMPTP inh: LMPTP phosphatase inhibitors, primary screen, biochemical, fluorescence intensity, uHTS; Low molecular weight phosphotyrosine protein phosphatase (Homo sapiens), P24666; recombinant LMPTP-A, OMFP fluorogenic substrate; inhibition, % at 20 µM; hit rate 0.22% among 360,000;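 active = compounds that cut the enzyme signal by at least half of the control window in the single-dose screen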
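Test system: LMPTP-A, protein tyrosine phosphatase of low molecular weight; Input: 0.625 nM enzyme; Incubation: 50 min dark incubation at room temperature; Signal: endpoint fluorescence intensity from OMFP dephosphorylation; Read-out basis: % inhibition versus control wells.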
Scp1 inh: Scp-1 phosphatase inhibitors, primary screen, biochemical, colorimetric, uHTS. Carboxy-terminal domain RNA polymerase II polypeptide A small phosphatase 1 (Homo …. Recombinant Scp1, phosphopeptide, malachite green phosphate absorbance. inhibition, % at 20 µM. hit rate 0.88% among 340,000;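 active = inhibition above about 50% at 20 µM, limit read from the data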
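Assay system: SCP-1 catalytic fragment, aa 76-261 | Buffer or medium: Tris acetate buffer pH 5.5 with MgCl2 and Tween-20 | Compound: One concentration, 20 µM, with 1.0% DMSO | Also added: Phospho 17-mer peptide substrate | Signal: Absorbance at 630 nm | Incubation: 45 min enzyme reaction at room temperature | Measure: % inhibition of SCP-1 phosphate liberation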
Rpn11 block: Rpn11 (PSMD14) deubiquitinase inhibitors, primary screen, biochemical, fluorescence polarization, uHTS | inhibition, % at 20 µM | 26S proteasome non-ATPase regulatory subunit 14 (Homo sapiens), O00487 | human 26S proteasome, Ub4-pepOG fluorescence polarization; 20S core pre-blocked with epoxomicin | hit rate 0.59% among 360,000;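 active = inhibition at 20 µM, scaled to each plate's controls, above about 33%, limit read from the data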
SUMO1-SIM PPI: modulators of SUMO1 protein-protein interactions, primary screen, biochemical, uHTS | hit rate 0.33% among 360,000 | Small ubiquitin-related modifier 1 (Homo sapiens), P63165 | AID 602429, 2012 | SUMO1 binding to a labelled peptide, TR-FRET, 1 h | inhibition, % at 20 µM; in the data active = inhibition above about 37%
Target sequence (P63165 whole entry, looked up): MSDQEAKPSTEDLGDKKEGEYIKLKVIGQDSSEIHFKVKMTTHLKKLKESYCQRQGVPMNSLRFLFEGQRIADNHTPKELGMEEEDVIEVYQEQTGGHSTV
STEP block: STEP phosphatase inhibitors, primary screen, biochemical, fluorescence intensity, uHTS. Tyrosine-protein phosphatase non-receptor type 5 (Homo sapiens), P54829. recombinant STEP, OMFP fluorogenic substrate. inhibition, % at 20 µM. hit rate 0.25% among 360,000;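 active = inhibition at 20 µM, scaled per plate between control wells, above about 37%, limit read from the data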
Target sequence (P54829 whole entry, looked up): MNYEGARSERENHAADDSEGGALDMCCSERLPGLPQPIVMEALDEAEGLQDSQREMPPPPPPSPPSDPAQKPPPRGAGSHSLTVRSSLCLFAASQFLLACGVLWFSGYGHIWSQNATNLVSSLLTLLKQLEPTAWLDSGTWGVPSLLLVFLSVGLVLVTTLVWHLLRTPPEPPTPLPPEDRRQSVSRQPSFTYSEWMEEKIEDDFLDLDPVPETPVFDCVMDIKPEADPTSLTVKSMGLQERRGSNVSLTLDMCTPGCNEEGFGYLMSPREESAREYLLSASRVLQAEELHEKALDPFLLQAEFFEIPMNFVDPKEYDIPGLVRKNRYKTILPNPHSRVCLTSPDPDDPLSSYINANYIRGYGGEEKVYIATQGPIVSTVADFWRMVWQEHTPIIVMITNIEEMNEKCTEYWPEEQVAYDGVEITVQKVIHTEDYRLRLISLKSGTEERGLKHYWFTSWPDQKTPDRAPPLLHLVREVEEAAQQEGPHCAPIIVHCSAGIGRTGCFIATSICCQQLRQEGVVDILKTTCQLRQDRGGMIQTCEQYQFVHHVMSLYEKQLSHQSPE
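medium = Bis-Tris buffer pH 6.0, 2.5 mM DTT, 0.005% Tween 20 | test system = STEP (striatal-enriched tyrosine phosphatase) enzyme, cell-free | measure = normalized % inhibition | compound dosing = 20 µM, 1% DMSO | also added = 25 µM OMFP | schedule = reaction 20 min, ambient temperature | measured by = fluorescence read at 480 nm ex / 540 nm em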
Rpn11 confirm: Rpn11 (PSMD14) deubiquitinase inhibitors, confirmation, biochemical, fluorescence polarization, single concentration; inhibition, % at 20 µM; shares compounds with Rpn11 block; purified human 26S proteasome, Ub4-pepOG fluorescence polarization; proteasome pretreated with epoxomicin; hit rate 29% among 1,900
MMP-2 inh: MMP-2 enzyme inhibition, confirmation, counter-screen for RPN11 inhibitor project, biochemical, fluorescence, single concentration; shares compounds with Rpn11 block; recombinant MMP-2, FRET peptide cleavage fluorescence; inhibition, % at 20 µM; hit rate 4% among 1,900; AID 602330, 2012;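 also: human MMP-2 activated beforehand with APMA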
Thrombin FP: bovine thrombin protease inhibition, confirmation, counter-screen for Rpn11 inhibitor project, biochemical, fluorescence polarization, single concentration; inhibition, % at 20 µM; shares compounds with Rpn11 block; bovine thrombin cleavage of Ub4-pepOG; AID 602333, 2012; hit rate 13% among 1,900;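 active = mean inhibition at least 40% at 20 µM, or signal 3 deviations below plate average, so some actives read negative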
Each line names hits and unclear results; the compound was inactive in the other large screens (follow-up assays come after a bar, where shown); ! = not active in a repeat. Rule as the data show it, unless noted: active = inhibition above about 40%; inactive = the rest.

COc1ccc(-c2cc(C(=O)Nc3ccc(Br)cc3)no2)cc1	Rpn11 block 59.1 | Rpn11 confirm inactive | MMP-2 inh inactive | Thrombin FP inactive
COc1ccc(NC(=O)CC(=O)Nc2ccc(OC)cc2OC)c(OC)c1	Rpn11 block 128.9 | Rpn11 confirm inactive | MMP-2 inh inactive | Thrombin FP inactive
CN(C)/C=C/C(=O)c1ccc(Br)cc1	none
O=S(=O)(c1ccc(F)c(F)c1)N1CCN(S(=O)(=O)c2cccs2)CC1	none
Cc1cccc(NC(=O)c2cc(Cl)ccc2[N+](=O)[O-])c1	Rpn11 block 73 | Rpn11 confirm inactive | MMP-2 inh inactive | Thrombin FP inactive
O=C(N/N=C/c1cc([N+](=O)[O-])ccc1O)c1cc(-c2ccccc2)nc2ccccc12	Rpn11 block 42 | Rpn11 confirm 43 | MMP-2 inh inactive | Thrombin FP inactive
CC(C)(C)OC(=O)C(C)(C)O/N=C(\C(=O)O)c1csc(N)n1	none
CC1=Nc2ccc(C)cc2/C1=C/c1c(N)n2oc(C)cc2nc1=O	DNMT1 block 56!, Rpn11 block 70 | Rpn11 confirm 59 | MMP-2 inh inactive | Thrombin FP inactive
CCOC(=O)[C@]12CCC=C1N(Cc1ccc(Cl)cc1Cl)C(=O)[C@H](CC(=O)N1CCC(c3ccccc3)CC1)C2	none (no result: DNMT1 block, Scp1 inh, Rpn11 block, STEP block)
O=C(Nc1c[nH]c(=O)[nH]c1=O)c1ccc2c(c1)C(=O)N(c1cccc([N+](=O)[O-])c1)C2=O	DNMT1 block 58.0, Rpn11 block 57.4 | Rpn11 confirm inactive | MMP-2 inh inactive | Thrombin FP inactive
Cc1ccc(C(=O)O)cc1NC(=S)NC(=O)c1ccc(-c2ccc(Cl)cc2)o1	Rpn11 block 48 | Rpn11 confirm inactive | MMP-2 inh 45 | Thrombin FP inactive
COc1cccc(C(=O)CN2C(=O)C(C)(C)Oc3ccc(C(=O)N4CCCCCC4)cc32)c1	Rpn11 block 163.0 | Rpn11 confirm inactive | MMP-2 inh inactive | Thrombin FP inactive
O=C(CN1C(=O)COc2ccc(Cl)cc21)Nc1ccccn1	none
Cc1cc(-c2onc3ccc(Cl)cc23)ccc1O	none
Cc1ccc(NC(=O)CN2C(=O)N/C(=C\c3ccco3)C2=O)cc1	Rpn11 block 46 | Rpn11 confirm inactive | MMP-2 inh inactive | Thrombin FP inactive
COc1cc(/C=C2\SC(=S)N(NS(=O)(=O)c3ccccc3)C2=O)ccc1O	Scp1 inh 60, Rpn11 block 78 | Rpn11 confirm 50 | MMP-2 inh inactive | Thrombin FP 52
Cc1ccc(S(=O)(=O)N2C[C@H]3C(=O)C[C@@H](c4ccccc4F)N(S(=O)(=O)c4ccc(C)cc4)[C@H]3C[C@H]2c2ccccc2)cc1	none (no result: Scp1 inh)
CSc1ccc(/C=C/C(=O)c2c(O)cc(C)oc2=O)cc1	Rpn11 block 53 | Rpn11 confirm 70 | MMP-2 inh inactive | Thrombin FP 131
CCOC(=O)c1c(CC(C)C)csc1/N=C/C1C(=O)CC(C)(C)CC1=O	Rpn11 block 48.1 | Rpn11 confirm inactive | MMP-2 inh inactive | Thrombin FP inactive
O=C(CN1C(=O)C(=O)N(Cc2ccco2)C1=O)Nc1ccc(F)c(F)c1F	none
Cc1cc(C)c2oc(C(=O)NCCc3ccc(S(N)(=O)=O)cc3)cc(=O)c2c1	none
CC(=O)C1=C(C)NC(SCC(=O)c2ccc(Cl)cc2)=C(C#N)C1c1ccco1 (stereo unspecified)	none
CCOC(=O)c1sc2nc3c(SCCC#N)cc(C(=O)c4cc(F)ccc4O)cn3c(=O)c2c1C	Rpn11 block 44.9 | Rpn11 confirm inactive | MMP-2 inh inactive | Thrombin FP inactive
COc1ccccc1N1CCN(Cc2cc(Br)c(O)c3ncccc23)CC1	Rpn11 block 45.4 | Rpn11 confirm inactive | MMP-2 inh inactive | Thrombin FP inactive
CSCCC(NC(=O)c1ccc(Cl)c([N+](=O)[O-])c1)C(=O)N1CCN(C/C=C/c2ccccc2)CC1 (stereo unspecified)	none
NC(=O)c1ccc(NC(=O)c2ccc3c(c2)CCN3S(=O)(=O)c2ccccc2)cc1	none
Cc1ccc(CN2CCNC(=O)C2CC(=O)N(C)C2CCCCC2)cc1 (stereo unspecified)	none
CN(C(=O)C1CCN(S(=O)(=O)c2cccs2)CC1)c1ccccc1	none
CC(C)N1CCC(N2CCN(CC#Cc3ccccc3)CC2CCO)CC1 (stereo unspecified)	none
CCN(CC(=O)NCc1ccc(Cl)cc1)C(=O)CCOc1ccc(C)cc1	none
Cc1cnc(CN(C)C(=O)CC2C(=O)NCCN2CCCc2ccccc2)[nH]1 (stereo unspecified)	none
CCCCCCn1c(Br)nc2c1c(=O)n(C)c(=O)n2C	none
O=C(NN1C(=O)/C(=C/c2cccs2)SC1=S)c1cccnc1	Rpn11 block 42.1 | Rpn11 confirm inactive | MMP-2 inh inactive | Thrombin FP inactive
CCC(=O)N1c2ccccc2-c2nnc(SC)nc2OC1c1ccc(N(C)C)cc1 (stereo unspecified)	none
Cc1oc(-c2cc(F)ccc2F)nc1CN(C)Cc1ccc2nccnc2c1	none
Nc1ccc(/C=C/C(=O)c2ccco2)cc1	Rpn11 block 90 | Rpn11 confirm 77 | MMP-2 inh inactive | Thrombin FP 67
O=C(NCc1n[nH]c(=S)n1-c1ccc(F)cc1)c1ccc(S(=O)(=O)N2CCOCC2)cc1	Rpn11 block 92.1 | Rpn11 confirm inactive | MMP-2 inh 52.8 | Thrombin FP inactive
COc1cc(/C=C2\SC(=S)N(NC(=O)c3ccccc3OC)C2=O)ccc1O	Rpn11 block 75.4 | Rpn11 confirm inactive | MMP-2 inh inactive | Thrombin FP inactive
CN(C)/N=C/C=C1\CCC/C(=C/c2cccs2)C1=O	Rpn11 block 95 | Rpn11 confirm inactive | MMP-2 inh inactive | Thrombin FP inactive
CCN1CCc2c(sc(NC(=O)c3cc4ccccc4cc3OC)c2C(N)=O)C1	Rpn11 block 72 | Rpn11 confirm 75 | MMP-2 inh inactive | Thrombin FP inactive
COc1cc(/C=C2/SC(=Nc3ccc(O)cc3)NC2=O)ccc1O	Rpn11 block 76 | Rpn11 confirm 70 | MMP-2 inh inactive | Thrombin FP 64

Screening results from PubChem.
